Published values of several laboratories.
Each line is one published result; the experiments were not run side by side.
Target: Insulin receptor-related protein (INSRR, Homo sapiens, UniProt P14616)

COc1cc(-c2cn(C3CCc4ccccc4N(CC(F)(F)F)C3=O)nn2)ccc1-n1ccc(C)n1 (stereo not shown)  remaining binding (cell-free assay, competition with immobilised ligand; 1 µM): 100%
CC1CCCN1c1nccc(-c2cnn3ncccc23)n1 (stereo not shown)  remaining binding (binding; 1 µM): 100%
O=C(Nc1cnc(Oc2ccc(F)cc2)nc1)N1CCc2ncccc2[C@@H]1c1ccc(F)cc1  remaining binding (cell-free assay, competition with immobilised ligand; 1 µM): 84%
C=CC(=O)N1CCC(C(=O)NCC(=O)N2CCN(c3nc(-c4cnc(N)nc4C(F)F)nc(N4CCOCC4)n3)CC2)CC1  remaining binding (binding, competition with immobilised ligand; 1 µM): 96%
C[C@@]1(Cc2ccc(C#N)cc2)C(=O)N(c2cc(Cl)cc(Cl)c2)c2ncc(C(=O)NC3(c4nc(C5CCC5)no4)CC3)n21  remaining binding (cell-free assay, competition with immobilised ligand; 1 µM): 100%
CN(C)c1nccc(-c2cnn3ncccc23)n1  remaining binding (binding; 1 µM): 92%
Nc1ncc2c(n1)-c1c([nH]c3ccc(C#CC4CC4)cc13)CCCC2  remaining binding (binding, competition with immobilised ligand; 1 µM): 98%
C[C@@H]1CN(c2cc(-c3nn(C)c4ccc(OC5(C)CC5)cc34)ncn2)C[C@H](C)O1  remaining binding (cell-free assay, competition with immobilised ligand; 1 µM): 91%
CN(CCCC(F)(F)F)c1nccc(-c2cnn3ncccc23)n1  remaining binding (binding; 1 µM): 100%
CCOCCn1cc(C(=O)Nc2ccc(-n3nc(-c4cccnc4)cc3C(F)(F)F)cn2)ccc1=O  remaining binding (cell-free assay, competition with immobilised ligand; 1 µM): 100%
C[C@@H](c1ccc(-n2cnc3c(N)ncnc32)cc1)N1CCc2nn(C)c(Cc3ccccc3)c2C1=O  remaining binding (binding, competition with immobilised ligand; 0.1 µM): 91%
COc1ccnn2ncc(-c3ccnc(N(C)C)n3)c12  remaining binding (binding; 1 µM): 99%
O=C1CCc2cc(Nc3cc(OC4CCOCC4)c([N+](=O)[O-])cc3Cl)ccc2N1  remaining binding (cell-free assay, competition with immobilised ligand; 1 µM): 100%
CN(C)c1nccc(-c2cnc3ncccn23)n1  remaining binding (binding; 1 µM): 82%
NS(=O)(=O)c1cc(NC(=O)C2(c3ccccc3Cl)CC2)ccc1Oc1cccc(Cl)c1  remaining binding (cell-free assay, competition with immobilised ligand; 1 µM): 95%
N[C@H]1CCN(c2nccc(-c3cnn4ncccc34)n2)C1  remaining binding (binding; 1 µM): 97%
O=C(c1ccc(Nc2ncc(Cl)c(-c3ccc(Cl)s3)n2)cc1)N1CCC(N2CCCC2)CC1  remaining binding (binding, competition with immobilised ligand; 1 µM): 23%
F[C@@H]1CCN(c2nccc(-c3cnn4ncccc34)n2)C1  remaining binding (binding; 1 µM): 100%
Cc1cnc(Nc2ccc(C(=O)N3CCC(N4CCCC4)CC3)cc2)nc1-c1cc2ccccc2s1  remaining binding (binding, competition with immobilised ligand; 1 µM): 44%
O=C(Nc1c[nH]nc1C(=O)NC1CCNCC1)c1cc(F)cc(F)c1  remaining binding (binding, competition with immobilised ligand; 1 µM): 92%
COc1cnc(Nc2cccc(S(N)(=O)=O)c2)nc1N1CCN(c2ccccc2)C(=O)C1  remaining binding (binding, competition with immobilised ligand; 1 µM): 100%
O=C(c1ccc(Nc2ncc(Cl)c(-c3cc4ccccc4s3)n2)cc1)N1CCC(N2CCCC2)CC1  remaining binding (binding, competition with immobilised ligand; 1 µM): 25%
